From publication PMC8897208 (Acta Pharmaceutica Sinica. B, 2021)

Key:
[1] = target: T1, SIRT6 (Homo sapiens, UniProt Q8N6T7); assay: Fluor de Lys; assay type: biochemical
Procedure, shortened: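 Recombinant SIRT6 was expressed in E. coli BL21 in LB with 100 μg/mL ampicillin at 37 °C. Expression was induced with 0.5 mmol/L IPTG at OD600 0.8, then grown 18 h at 16 °C and purified by an earlier method.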

[2] = target: T1, SIRT6; assay: In vitro nucleosome deacetylation assay; assay type: biochemical; conditions: 10 mmol/L, H3K9Ac and H3K18Ac, Western blot
Procedure, shortened: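 Nucleosomes were isolated from HeLa cells and deacetylated in vitro by SIRT6 in the presence of NAD+. H3K9Ac and H3K18Ac were detected by Western blot.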

T1 sequence (Q8N6T7 whole entry): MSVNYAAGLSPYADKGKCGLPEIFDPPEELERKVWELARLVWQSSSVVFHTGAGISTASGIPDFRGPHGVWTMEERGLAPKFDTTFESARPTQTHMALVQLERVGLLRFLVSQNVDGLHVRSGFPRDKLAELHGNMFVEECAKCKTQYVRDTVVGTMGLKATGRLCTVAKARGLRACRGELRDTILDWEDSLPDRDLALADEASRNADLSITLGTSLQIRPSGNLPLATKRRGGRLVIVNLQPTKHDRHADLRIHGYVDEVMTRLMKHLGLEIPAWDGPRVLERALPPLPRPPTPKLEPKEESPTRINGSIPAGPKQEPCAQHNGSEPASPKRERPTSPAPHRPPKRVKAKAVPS

SMILES	IC50 [1] [µM]	inhibition ratio at 50 μmol/L ([1]; FDL assay, substrate Ac-RHKK-Ac-AMC, 50 μmol/L compound) [%]	inhibition of SIRT6 deacetylation on nucleosomes [2]
Nc1nonc1-n1cc(C(=O)N/N=C/c2ccccc2O)nn1 [JYQ-1]	26.8	64.18	
NC(=O)c1cccnc1 [nicotinamide, reference compound]			weak inhibition
